{"source": "ChEMBL document CHEMBL5365533", "about": "“DNA major versus minor groove occupancy of monomeric and dimeric crystal violet derivatives. Toward structural correlations” (Bioorg Med Chem, 2023)", "key": {"[1]": {"system": "Calf thymus DNA", "assay": "Binding affinity to calf thymus DNA in Tris-HCl buffer at pH 7.0 assessed as minimal change in viscosity at 2 to 26 uM incubated for 30 mins by Ostwald viscometer analysis", "type": "nucleic-acid assay", "conditions": "Bos taurus, dose 2-26 µM", "procedure,_shortened": "(§1)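 Ostwald viscometer at 23.0 ± 1 °C. CT DNA held at 300 μM/bp in 10 mM Tris-HCl pH 7.0 with ligand or ethidium at 0–26 μM, incubated 30 min before timing flow. (η/η0)^1/3 plotted against [ligand]/[DNA]; three replicates, SD shown.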"}, "[2]": {"system": "DNA", "assay": "Displacement of Ethidium bromide from (AT)5 (5'-GGGATATA-TATATCCC-3') DNA (unknown origin)/EtBr complex assessed as decrease in initial absorbance of DNA by crystal violet staining based analysis", "type": "nucleic-acid assay"}, "[3]": {"assay": "Binding affinity to DDD (5-CGAATT-3') hairpin DNA (unknown origin) assessed as binding constant by isothermal titration calorimetry"}, "[4]": {"system": "Calf thymus DNA", "assay": "Ratio of Kapp for displacement of ethidium bromide from calf thymus DNA/EtBr complex to Kapp for displacement of ethidium bromide from calf thymus DNA/EtBr in presence of netropsin", "type": "nucleic-acid assay", "conditions": "Bos taurus", "procedure,_shortened": "(§2)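 Fluorescence titration of CT DNA (1.0 μM/bp) plus ethidium (0.5 μM), with or without netropsin or methyl green (0.5 μM each), against increasing ligand in 10 mM Tris-HCl pH 7.0. Excitation 520 nm, emission 590 nm, read after 3 min equilibration. C50 is the concentration giving 50% fluorescence loss; Kapp = 9.5×10^6 M⁻¹ × C_ethidium/C50.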"}, "[5]": {"system": "Calf thymus DNA", "assay": "Binding affinity to calf thymus DNA assessed as hypochromic shift by UV spectroscopic analysis", "type": "nucleic-acid assay", "conditions": "Bos taurus", "procedure,_shortened": "(§3)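 UV titration in 10 mM Tris-HCl pH 7.0 with ligand fixed at 5.0 μM and CT DNA:ligand ratios of 0:1, 1:1, 2:1, 5:1, 10:1 and 30:1.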"}, "[6]": {"assay": "Displacement of Ethidium bromide from G5C5 (5'-AAAGGGGG-CCCCCTTT-3') DNA (unknown origin)/EtBr complex assessed as decrease in initial absorbance of DNA by crystal violet staining based analysis"}, "[7]": {"system": "AT rich DNA", "assay": "Displacement of Ethidium bromide from AT3 (5'-ATATAT-3') hairpin DNA (unknown origin)/EtBr complex assessed as binding constant by crystal violet staining based analysis", "type": "nucleic-acid assay"}, "[8]": {"assay": "Binding affinity to DDD hairpin DNA (unknown origin) in Tris-HCl buffer at pH 5.0 assessed as negative induced CD bands formation at 310nm at 1 mM incubated for 5 mins by CD spectra analysis", "procedure,_shortened": "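Ligand (1 mM stock) added in small aliquots to DDD hairpin (8.8 μM) in 10 mM Tris-HCl pH 5.0; mixed by inversion and incubated 5 min at 20 °C. CD recorded 215–350 nm in 0.5 nm steps as the average of three scans.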"}, "[9]": {"assay": "Displacement of Ethidium bromide from cMyc (5'-CACGTG-3') hairpin DNA (unknown origin)/EtBr complex assessed as binding constant by crystal violet staining based analysis"}, "[10]": {"system": "Calf thymus DNA", "assay": "Ratio of Kapp for displacement of ethidium bromide from calf thymus DNA/EtBr complex to Kapp for displacement of ethidium bromide from calf thymus DNA/EtBr in presence of methyl green", "type": "nucleic-acid assay", "conditions": "Bos taurus", "procedure,_shortened": "as §2"}, "[11]": {"system": "Calf thymus DNA", "assay": "Binding affinity to calf thymus DNA assessed as bathochromic shift by UV spectroscopic analysis", "type": "nucleic-acid assay", "conditions": "Bos taurus", "procedure,_shortened": "as §3"}, "[12]": {"system": "DNA", "assay": "Displacement of Ethidium bromide from A5T5 (5'-GGGAAAAATTTTTCCCCC-3') DNA (unknown origin)/EtBr complex assessed as decrease in initial absorbance of DNA by crystal violet staining based analysis", "type": "nucleic-acid assay"}, "[13]": {"system": "Calf thymus DNA", "assay": "Binding affinity to calf thymus DNA in Tris-HCl buffer at pH 7.0 assessed as change in entropy at 100 uM by isothermal titration […] analysis", "type": "nucleic-acid assay", "conditions": "Bos taurus", "procedure,_shortened": "(§4)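 ITC of CT DNA (100 μM/bp in cell) titrated with ligand (100 μM in syringe), 10 mM Tris-HCl pH 7.0; 25 injections of 10 μL at 30 °C, or for one ligand 50 injections of 5 μL at 27 °C. Buffer-into-DNA heats subtracted; single-site model gives K, N, ΔH and ΔS.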"}, "[14]": {"assay": "Displacement of Ethidium bromide from STAT6 (5'-TCCTAG-3') hairpin DNA (unknown origin)/EtBr complex assessed as binding constant by crystal violet staining based analysis"}, "[15]": {"system": "Calf thymus DNA", "assay": "Binding affinity to calf thymus DNA in Tris-HCl buffer at pH 7.0 assessed as rigidification of DNA from intercalation of drug incubated for 30 mins by Ostwald viscometer analysis", "type": "nucleic-acid assay", "conditions": "Bos taurus", "procedure,_shortened": "as §1"}, "[16]": {"system": "Calf thymus DNA", "assay": "Binding affinity to calf thymus DNA in Tris-HCl buffer at pH 7.0 assessed as change in enthalpy at 100 uM by isothermal titration […] analysis", "type": "nucleic-acid assay", "conditions": "Bos taurus", "procedure,_shortened": "as §4"}, "[17]": {"system": "Calf thymus DNA", "assay": "Binding affinity to calf thymus DNA assessed as change in melting temperature by UV thermal denaturation assay", "type": "nucleic-acid assay", "conditions": "Bos taurus", "procedure,_shortened": "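CT DNA in 10 mM Tris-HCl pH 7.0 at a DNA:ligand ratio of 30:1, in 1 cm quartz cuvettes. Absorbance read every 2 °C from 25 to 95 °C, heating at 1 °C/min. Tm taken from first-derivative plots.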"}, "[18]": {"system": "Calf thymus DNA", "assay": "Binding affinity to calf thymus DNA in Tris-HCl buffer at pH 7.0 assessed as lengthening of DNA from intercalation of drug incubated for 30 mins by Ostwald viscometer analysis", "type": "nucleic-acid assay", "conditions": "Bos taurus", "procedure,_shortened": "as §1"}, "[19]": {"assay": "Displacement of Ethidium bromide from NFAT1 (5-GAAAAA-3') hairpin DNA (unknown origin)/EtBr complex assessed as binding constant by crystal violet staining based analysis"}, "[20]": {"system": "Calf thymus DNA", "assay": "Binding affinity to calf thymus DNA in Tris-HCl buffer at pH 7.0 assessed as differential groove occupancy at 100 uM by ITC analysis", "type": "nucleic-acid assay", "conditions": "Bos taurus", "procedure,_shortened": "as §4"}, "[21]": {"assay": "Binding affinity to DDD hairpin DNA (unknown origin) assessed as binding constant at 100 uM by ITC analysis", "procedure,_shortened": "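Isothermal titration calorimetry of DDD hairpin (10 μM in cell) titrated with ligand (100 μM in syringe), 10 mM Tris-HCl pH 7.0, 30 °C; 25 injections of 10 μL. Heats of dilution subtracted; single-site binding model fitted; K averaged from triplicate experiments.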"}}, "note": "The source made the active and inactive calls. No cut-off for these calls is given here."}
{"compound": "Cc1cc(N(C)C)cc(C)c1C(=C1C=CC(=[N+](C)C)C=C1)c1ccc(N(C)C)cc1", "values": [{"measurement": "Activity", "setting": "[1]", "result": "Dose-Dependent Effect"}, {"measurement": "C50", "setting": "[2]", "result": 1.57, "unit": "µM"}, {"measurement": "K", "setting": "[3]", "result": "14.6 10^5/M"}, {"measurement": "Ratio", "setting": "[4]", "result": 1.3}, {"measurement": "Activity", "setting": "[5]", "result": "Active"}, {"measurement": "C50", "setting": "[6]", "result": 2.05, "unit": "µM"}, {"measurement": "K", "setting": "[7]", "result": "0.21 10^5/M"}, {"measurement": "Activity", "setting": "[8]", "result": "Active"}, {"measurement": "K", "setting": "[9]", "result": "1.26e+06", "unit": "M⁻¹"}, {"measurement": "Ratio", "setting": "[10]", "result": "> 8"}, {"measurement": "Activity", "setting": "[11]", "result": "Active"}, {"measurement": "C50", "setting": "[12]", "result": 1.86, "unit": "µM"}, {"measurement": "deltaS", "setting": "[13]", "result": 0.122, "unit": "kcal/mol"}, {"measurement": "K", "setting": "[14]", "result": "1.06 10^5/M"}, {"measurement": "Activity", "setting": "[15]", "result": "Active"}, {"measurement": "deltaH", "setting": "[16]", "result": 29.7, "unit": "kcal/mol"}, {"measurement": "ΔTm", "setting": "[17]", "result": 2.8, "unit": "°C"}, {"measurement": "Activity", "setting": "[18]", "result": "Active"}, {"measurement": "K", "setting": "[19]", "result": "0.19 10^5/M"}, {"measurement": "Activity", "setting": "[20]", "result": "Active"}, {"measurement": "K", "setting": "[21]", "result": "14.6 10^5/M"}]}
